Calls of active or inactive are those of the source. The rule behind the calls is not given here.
Experiments:
Trypanosoma cruzi [1] = assay: Antitrypanosomal activity against Trypanosoma cruzi Dm28c epimastigotes assessed as inhibition of parasite proliferation after 5 days by hemocytometer analysis; assay type: functional, organism-based; settings: 120 h
How it was run: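 Dm28c epimastigotes kept in LIT medium with 10% FBS at 26 °C, seeded at 10⁶ cells/well. DMSO stocks serially diluted in LIT (1.23–100 […] as printed; final DMSO 1%), triplicate wells. 5 days at 26 °C, then viable parasites counted in a Neubauer chamber against untreated culture; IC50 from concentrations in triplicate, experiment repeated, only values with SD <10% of mean kept.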

Trypanosoma cruzi [2] = assay: Antitrypanosomal activity against Trypanosoma cruzi Y […] trypomastigotes isolated from infected LLC-MK2 cells assessed as parasite viability after 24 hrs by neubauer chamber analysis; assay type: functional; settings: LLC-MK2, 24 h
How it was run: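 Y strain (TcII) […] trypomastigotes taken from supernatant of infected LLC-MK2 cells, seeded at 4 × 10⁵ cells/well in RPMI-1640. DMSO stocks serially diluted in RPMI. 24 h at 37 °C, 5% CO₂; viable parasites counted in a Neubauer chamber, % inhibition versus untreated cultures; CC50 by nonlinear regression, triplicates, experiment repeated, SD <10% of mean required.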

[3] = Cytotoxicity against BALB/c mouse splenocytes assessed as cell viability after 24 hrs by [3H]thymidine incorporation assay; assay type: cell-based, Splenocyte; settings: for MNTC at 24 h: read-out: MNCC
How it was run: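 Splenocytes from BALB/c mice seeded at 5 × 10⁶ cells/well. DMSO stocks serially diluted in RPMI-1640 (final DMSO 1%), triplicate wells. 24 h at 37 °C, 5% CO₂ with […] ³H-thymidine; cells harvested, % ³H-thymidine incorporation by scintillation counting. CC50 from five concentrations; highest non-cytotoxic concentration also noted.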

[4] = target: Cruzipain (Trypanosoma cruzi) (UniProt P25779); assay: Inhibition of Trypanosomal cruzi recombinant cruzain assessed as substrate cleavage using Z-Phe-Arg-AMC as substrate at 50 uM preincubated for 10 mins measured for 5 mins by flow cytometry; settings: in the assay text read “by fluorescence assay” for “by flow cytometry”
Chain of Cruzipain (Trypanosoma cruzi) (P25779 123-467 limits assumed): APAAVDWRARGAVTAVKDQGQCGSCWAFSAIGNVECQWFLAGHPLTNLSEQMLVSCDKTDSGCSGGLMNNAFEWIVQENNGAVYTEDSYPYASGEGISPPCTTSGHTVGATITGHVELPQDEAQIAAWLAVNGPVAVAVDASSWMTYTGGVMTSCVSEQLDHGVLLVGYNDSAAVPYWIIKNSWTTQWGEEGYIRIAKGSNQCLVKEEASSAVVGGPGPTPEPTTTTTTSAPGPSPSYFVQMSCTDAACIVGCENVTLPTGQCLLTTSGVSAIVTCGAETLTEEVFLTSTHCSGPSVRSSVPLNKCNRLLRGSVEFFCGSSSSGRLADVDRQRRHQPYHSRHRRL
How it was run: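 Recombinant cruzain, final concentration 0.5 nM, in 0.1 M sodium acetate pH 5.5 with 1 mM β-mercaptoethanol and 0.01% Triton X-100. Substrate Z-FR-AMC at 2.5 (Km 1.0). Screened with no pre-incubation and after 10-min enzyme pre-incubation. Fluorescence read at ex 340/em 440 nm for 5 min, activity relative to DMSO control. Two independent experiments in triplicate.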

Trypanosoma cruzi [5] = assay: Antitrypanosomal activity against Trypanosoma cruzi trypomastigotes assessed as induction of apoptotic parasitic death at CC25 to CC100 after 24 hrs by Annexin V-FITC/propidium iodide staining based flow cytometry; assay type: functional, organism-based
Trypanosoma cruzi [6] = assay: Antitrypanosomal activity against Trypanosoma cruzi trypomastigotes assessed as early apoptotic cells at 0.25 uM after 24 hrs by Annexin V-FITC/propidium iodide staining based flow cytometry (reference value: 1.71%); assay type: functional
Trypanosoma cruzi [7] = assay: Antitrypanosomal activity against Trypanosoma cruzi trypomastigotes assessed as necrotic cells at 1.1 uM after 24 hrs by Annexin V-FITC/propidium iodide staining based flow cytometry (reference value: 0.37%); assay type: functional
[8] = Selectivity index, ratio of CC50 for BALB/c mouse splenocytes to CC50 for Trypanosoma cruzi Y trypomastigotes
How it was run: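 Ratio of CC50 in BALB/c splenocytes (24 h ³H-thymidine incorporation) to CC50 in Y strain trypomastigotes (24 h Neubauer count of viable parasites).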

Trypanosoma cruzi [9] = assay: Antitrypanosomal activity against Trypanosoma cruzi trypomastigotes assessed as late apoptotic cells at 0.25 uM after 24 hrs by Annexin V-FITC/propidium iodide staining based flow cytometry (reference value: 0.8%); assay type: functional
Trypanosoma cruzi [10] = assay: Antitrypanosomal activity against Trypanosoma cruzi trypomastigotes assessed as early apoptotic cells at 1.1 uM after 24 hrs by Annexin V-FITC/propidium iodide staining based flow cytometry (reference value: 1.71%); assay type: functional
Trypanosoma cruzi [11] = assay: Antitrypanosomal activity against Trypanosoma cruzi trypomastigotes assessed as late apoptotic cells at 1.1 uM after 24 hrs by Annexin V-FITC/propidium iodide staining based flow cytometry (reference value: 0.8%); assay type: functional
Trypanosoma cruzi [12] = assay: Antitrypanosomal activity against Trypanosoma cruzi trypomastigotes assessed as necrotic cells at 0.25 uM after 24 hrs by Annexin V-FITC/propidium iodide staining based flow cytometry (reference value: 0.37%); assay type: functional
Trypanosoma cruzi [13] = assay: Antitrypanosomal activity against Trypanosoma cruzi trypomastigotes assessed as induction of apoptotic parasitic death after 24 hrs by Annexin V-FITC/propidium iodide staining based flow cytometry; assay type: functional, organism-based

Row | SMILES | IC50 (Trypanosoma cruzi [1]) [µM] | CC50 (Trypanosoma cruzi [2]) [µM] | MNTC at 24 h [3] [µM] | also measured
1 | C/C(=N\NC(N)=S)C(C)Oc1ccc(Cl)c(Cl)c1 (stereo not given) | 4.4 | 4.4 | 16.3 | 
2 | CC1CS(=O)(=O)CCN1/N=C/c1ccc([N+](=O)[O-])o1 (stereo not given) [NIFURTIMOX] | 5.7 | 2.7 |  | 
3 | C/C(=N\NC(N)=S)C(C)Oc1ccccc1 (stereo not given) | 26.1 | 27.3 | 211 | 
4 | C/C(=N\NC(N)=S)C(C)Oc1cccc(-c2ccccc2)c1 (stereo not given) | 2.2 | 1.3 | 31.9 | 
5 | C/C(=N\NC(N)=S)C(C)Oc1ccc(C(C)(C)C)cc1 (stereo not given) | 4.6 | 1.4 | 17 | 
6 | C/C(=N\NC(N)=S)C(C)Oc1ccccc1Cl (stereo not given) | 10.3 | 1.5 | 36.8 | 
7 | O=C(Cn1ccnc1[N+](=O)[O-])NCc1ccccc1 [BENZNIDAZOLE] | 48.8 | 6.2 |  | 
8 | C/C(=N\NC(N)=S)C(C)Oc1ccc(F)c(Cl)c1 (stereo not given) |  | 3.5 | 34.5 | 
9 | C/C(=N\NC(N)=S)C(C)Oc1ccc(F)cc1 (stereo not given) | 86.4 | 23.2 | > 392 | 
10 | C/C(=N\NC(N)=S)C(C)Oc1ccc(I)cc1 (stereo not given) | 4.9 | 1.1 | 13.7 | 
11 | COc1cccc(OC(C)/C(C)=N/NC(N)=S)c1 (stereo not given) | 6.8 | 6.2 | 37.4 | 
12 | C/C(=N\NC(N)=S)C(C)Oc1cccc(Cl)c1Cl (stereo not given) | 2.2 | 11.9 | 32.6 | 
13 | C/C(=N\NC(N)=S)C(C)Oc1ccc(-c2ccccc2)cc1 (stereo not given) | 4.5 | 1.3 | 15.9 | inhibition [4]: inactive
14 | C/C(=N\NC(N)=S)C(C)Oc1cccc(Cl)c1 (stereo not given) | 45.8 | 5.5 | 36.8 | Activity (Trypanosoma cruzi [5]): Active
15 | C/C(=N\NC(N)=S)C(C)Oc1ccc2ccccc2c1 (stereo not given) | 17.9 | 5.6 | 34.8 | 
16 | C/C(=N\NC(N)=S)C(C)Oc1cccc(Br)c1 (stereo not given) | 5.8 | 4.5 | 31.6 | 
17 | C/C(=N\NC(N)=S)C(C)Oc1ccccc1-c1ccccc1 (stereo not given) | 2.2 | 1.1 | 31.9 | Activity (Trypanosoma cruzi [6]): 1.22%; Activity (Trypanosoma cruzi [7]): 4.62%; Selectivity Index [8]: 45; Activity (Trypanosoma cruzi [9]): 2.21%; Activity (Trypanosoma cruzi [10]): 7.8%; Activity (Trypanosoma cruzi [11]): 6.2%; Activity (Trypanosoma cruzi [12]): 0.51%; Activity (Trypanosoma cruzi [13]): Dose-dependent effect; CC50 at 24 h [3]: 50 µM
18 | C/C(=N\NC(N)=S)C(C)Oc1ccc(Br)cc1 (stereo not given) | 20.1 | 3.9 | 31.6 | 
19 | COc1ccc(OC(C)/C(C)=N/NC(N)=S)cc1 (stereo not given) | 27.6 | 26.8 | 93.5 | 
20 | C/C(=N\NC(N)=S)C(C)Oc1ccc([N+](=O)[O-])cc1 (stereo not given) | 177 | 5.9 | 88.5 | inhibition [4]: inactive
21 | C/C(=N\NC(N)=S)C(C)Oc1ccc(C(C)C)cc1 (stereo not given) | 5.9 | 1.5 | 17.9 | 
22 | C/C(=N\NC(N)=S)C(C)Oc1cccc2ccccc12 (stereo not given) | 4.9 | 1.5 | 34.8 | inhibition [4]: inactive
23 | C/C(=N\NC(N)=S)C(C)Oc1ccc(Cl)cc1 (stereo not given) | 13.5 | 22.8 | 92 | 
24 | CCc1ccc(OC(C)/C(C)=N/NC(N)=S)cc1 (stereo not given) | 11.6 | 4.6 | 18.8 | 
25 | C/C(=N\NC(N)=S)C(C)Oc1ccc(Oc2ccccc2)cc1 (stereo not given) |  | 1.3 | 30.3 | 
26 | CC(=O)Nc1ccc(OC(C)/C(C)=N/NC(N)=S)cc1 (stereo not given) | 71.5 | 1.4 | > 340 | Selectivity Index [8]: 250; Activity (Trypanosoma cruzi [5]): Active; CC50 at 24 h [3]: 350 µM

— ChEMBL document CHEMBL3120049, “Conformational restriction of aryl thiosemicarbazones produces potent and selective anti-Trypanosoma cruzi compounds which induce apoptotic parasite death” (Eur J Med Chem, 2014)
